Gli-Sufu antag: antagonists of Gli-Sufu signaling | Sufu-KO-LIGHT fibroblasts, Gli luciferase reporter luminescence | inhibition, % at 5 µM | 340,000 compounds, 0.74% hits;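 active means inhibition above about 55%, limit read from the data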;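 further: 0% = DMSO-treated cells and 100% = wells with medium but no cells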
XBP1 UPR activ: adaptive UPR (XBP1) activation; CHO-XBP1 luciferase reporter, IRE1-XBP1 UPR activation, luminescence; percent of tunicamycin response, DMSO as zero; 330,000 compounds, 0.33% hits; activation, % at 20 µM; AID 463104;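 active means versus positive control, 20 µM dose yields 30% or more activation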;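 further: 100% = tunicamycin at 10 µg/mL and 0% = DMSO only wells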
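Material: IRE1-XBP1 luciferase reporter CHO line / Quantity: one thousand reporter cells per well / Buffer or medium: F12 with 10% serum / Compound: 20 µM single concentration, DMSO 1% / Times: 6 h treatment, 37 °C / Detection: Steady-Glo luciferase glow luminescence, 10 min after reagent addition / Benchmarks: tunicamycin high, DMSO low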
CHOP inhibitor: inhibitors of CHOP induction in ER stress response. inhibition, % at 10 µM. 220,000 compounds, 3.8% hits. CHO-K1 CHOP-promoter luciferase, tunicamycin-induced, 15-18 h;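 active means compounds that reduced the stress-induced luciferase reporter signal by more than about 70% of percent inhibition, limit read from the data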;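 further: 0% = tunicamycin plus vehicle and 100% = wells without tunicamycin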
Jurkat NFkB inh: inhibitors of the PMA/ionomycin-induced NF-kB reporter in Jurkat cells. PMA/ionomycin-induced NF-kB luciferase reporter, luminescence. inhibition, % at 4 µM. 330,000 compounds, 0.53% hits; in the data active means inhibition above about 50%
697 NFkB inh: lowers PMA/ionomycin-induced NF-kB signal in 697 B cells. 697 B-cell NF-kB luciferase reporter, 16 h. inhibition, % at 4 µM. 330,000 compounds, 0.33% hits. AID 435022; in the data active means inhibition above about 35%
CHOP UPR activ: apoptotic UPR (CHOP) activation; CHO-CHOP luciferase reporter, luminescence; percent of tunicamycin response over DMSO baseline; activation, % at 10 µM; 330,000 compounds, 0.34% hits; AID 449763;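 active means at 10 µM dose, activation of 40% or more, normalized to positive control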;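 further: 100% = tunicamycin at 10 µg/mL and 0% = DMSO alone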
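Assay system: CHO-CHOP cells, stable luciferase reporter of PERK-eIF2a-CHOP signalling / Buffer or medium: F12 plus 10% serum / Compound dosing: one dose, 10 µM in 0.5% DMSO / Times: 6 h compound treatment, 37 °C / Technique: luciferase luminescence / Read-out: % reporter activation, DMSO baseline versus tunicamycin full activation / Benchmarks: tunicamycin and DMSO controls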
CHOP inh conf: confirmation of CHOP induction inhibitors; inhibition, % at 10 µM; CHO-CHOP promoter luciferase reporter, tunicamycin-induced, luminescence; shares compounds with CHOP inhibitor; 2,100 compounds, 45% hits;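 active means mean of three repeat readings of reporter signal inhibition above a set limit, cut at about 70% in these data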;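 further: 0% = tunicamycin plus vehicle and 100% = wells lacking tunicamycin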
Numbers without * were called inactive; nt = no result shown. Compounds with a hit are over-represented: about 3.9% of the library has one in this group of screens.

SMILES	Gli-Sufu antag	XBP1 UPR activ	CHOP inhibitor	Jurkat NFkB inh	697 NFkB inh	CHOP UPR activ	CHOP inh conf
COc1ccc(NS(=O)(=O)c2ccc(C(=O)N3CCC(C)CC3)cc2)cc1	34	-4	nt	6	-6	1	nt
O=C(COc1ccccc1)Nc1sc2c(c1C(=O)NCc1cccnc1)CCCC2	-3	1	98*	-23	-8	5	-56
O=C(Cc1cccs1)Nc1cccc(-c2nnc(-c3ccco3)o2)c1	-10	-3	38	-13	-34	2	nt
Cc1cccc(C)c1OCC(O)Cn1c2ccccc2c2ccccc21 (configuration not stated)	7	-2	107*	-1	-6	-1	-48
O=C(Cn1cc(S(=O)(=O)Cc2ccccc2F)c2ccccc21)N1CCOCC1	-13	-3	nt	-8	0	-1	nt
O=C(CC(=O)c1ccccc1O)c1ccc(F)cc1	-26	2	101*	-37	-75	17	62
COc1cc2nc(CN(C)Cc3ccc(SC)cc3)[nH]c(=O)c2cc1OC	5	-1	25	0	-11	-1	nt
Cc1ccc(-c2nc(-c3ccncc3)no2)cc1	-61	nt	nt	nt	nt	nt	nt
c1ccc(OCc2nc(-c3ccncc3)no2)cc1	-22	4	-5	-25	-26	7	nt
Cn1c(=O)n(Cc2ccc(F)cc2)c(=O)c2c1nc1n2CCCN1C1CCCCC1	12	0	103*	-5	3	-3	26
CCOc1cc2nc(-c3ccc(OC)c(OC)c3)nc(N3CC(C)OC(C)C3)c2cc1OC (configuration not stated)	nt	8	28	12	3	0	nt
COc1ccc(NC(=O)c2cccc(N3C(=O)C4C5C=CC(C5)C4C3=O)c2)c(OC)c1 (configuration not stated)	40	-5	nt	-11	-1	-2	nt
COc1cccc(-c2cc(-c3cccnc3)nc(N)c2C#N)c1	-5	6	6	-5	-8	2	nt
CN(C)S(=O)(=O)c1cc(NC(=O)CNCCN2CCOCC2)ccc1Cl	-3	4	4	1	19	-3	nt
CCCn1c(C(C)NS(=O)(=O)c2ccccc2)n[nH]c1=S (configuration not stated)	2	-1	nt	7	15	2	nt
Cc1ccc2[nH]c(=O)c3cc(C(=O)N(C)c4ccccc4C)sc3c2c1	-1	5	101*	4	-56	-1	2
O=C(C1=C(c2ccccc2)C(=O)c2ccccc2C1=O)c1ccccc1	15	nt	104*	nt	nt	nt	112*
C/C(CC1CC(C)OC1=O)=N\NC(N)=S (configuration not stated)	-2	0	-5	5	13	0	nt
Cc1nn(-c2nnc(NCc3ccccc3)nn2)c(C)c1Br	-4	0	73*	3	-13	1	nt
COc1ccc(OCC(=O)N2CCN(c3nnc(-c4ccc(C)cc4)c4ccccc34)CC2)cc1	3	-5	23	29	-18	5	nt
CC1CCCC(NC(=O)CCNC(=O)c2ccc([N+](=O)[O-])cc2)C1C (configuration not stated)	-10	-3	nt	18	23	-1	nt
Cc1cccc(-c2nnc(SCC(=O)c3ccc(O)cc3O)n2C)c1	-6	-4	nt	-11	-4	1	nt
O=C(Nc1ccccc1)C1=C(c2ccccc2)S(=O)(=O)CCS1(=O)=O	-4	nt	108*	nt	nt	nt	110*
COc1ccc(C2(O)CC3CCC(C2)N3c2nc(C)cc(C)c2C#N)cc1 (configuration not stated)	2	0	101*	-10	-25	-2	36
COc1ccc(S(=O)(=O)N2CCOCC2)cc1NC(=O)CN1C(=O)NC2(CCCC2)C1=O	-2	-2	nt	-4	9	-2	nt
O=C(c1cc(-c2ccccc2)nc2ccccc12)N1CCN(C2CCS(=O)(=O)C2)CC1 (configuration not stated)	-18	-3	nt	8	7	0	nt

Compound activity from PubChem.
